Bioassay records as filed in PubChem BioAssay.
This is a sample that favours compounds with a hit; in the whole collection about 1.3% have one here.
MT1-MMP act inh – blockers of MT1-MMP proenzyme processing, primary screen, HT1080 RFP-PRO-GFP cells, GFP/RFP fluorescence | GFP/RFP ratio change, % at 20 µM | GFP/RFP ratio fluorescence, overnight; percent of plate control window, DMSO zero | 0.061% of 360,000 active;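 active means GFP/RFP ratio change of at least 30% with cell ATP level not reduced by more than half and red fluorescence within 50% of control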
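Assay system – RFP-PRO-GFP reporter HT1080 cells · Compound dosing – single dose of 20 µM compound, 1% DMSO final · Incubation – overnight compound exposure at 37 °C · Measure – GFP/RFP fluorescence ratio · Benchmarks – DMSO wells and RFP-L50D-GFP cells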
SKN-1 inh – suppressors of acrylamide-induced Pgst-4::GFP reporter in worms, primary screen, SKN-1 inhibitor project, whole organism, uHTS, GFP/RFP fluorescence ratio, strain VP596; C. elegans VP596 Pgst-4::GFP/RFP ratio, 24 h; inhibition, % at 21.8 µM; 0.49% of 360,000 active; AID 624304, 2012;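 active means interference check ratio from 0.5 to 1.5 plus GFP to RFP signal ratio inhibition reaching or exceeding a fixed threshold, cut at about 30% in these data, passing the limit was not always enough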
FAS TE block – FAS thioesterase domain inhibitors, primary screen, biochemical, fluorescence intensity, uHTS | Fatty acid synthase (Homo sapiens), P49327 | recombinant FAS-TE, OMFH fluorogenic substrate, fluorescence endpoint | inhibition, % at 15 µM | 0.67% of 360,000 active | AID 602261, 2012;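 active means compounds whose normalised, plate-corrected inhibition of enzyme fluorescence in the single-dose primary screen is 50% or more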
DAGLB inhibitor – DAGLB lipase inhibitors, primary screen, biochemical, fluorescence, HTS; Diacylglycerol lipase-beta (Homo sapiens), Q8NCG7; HEK293T DAGLB membrane lysate, EnzChek fluorogenic substrate; inhibition, % at 5.17 µM; 0.059% of 340,000 active; AID 504411, 2011; in the data active means inhibition above about 34%
Target sequence (Q8NCG7 whole entry, looked up): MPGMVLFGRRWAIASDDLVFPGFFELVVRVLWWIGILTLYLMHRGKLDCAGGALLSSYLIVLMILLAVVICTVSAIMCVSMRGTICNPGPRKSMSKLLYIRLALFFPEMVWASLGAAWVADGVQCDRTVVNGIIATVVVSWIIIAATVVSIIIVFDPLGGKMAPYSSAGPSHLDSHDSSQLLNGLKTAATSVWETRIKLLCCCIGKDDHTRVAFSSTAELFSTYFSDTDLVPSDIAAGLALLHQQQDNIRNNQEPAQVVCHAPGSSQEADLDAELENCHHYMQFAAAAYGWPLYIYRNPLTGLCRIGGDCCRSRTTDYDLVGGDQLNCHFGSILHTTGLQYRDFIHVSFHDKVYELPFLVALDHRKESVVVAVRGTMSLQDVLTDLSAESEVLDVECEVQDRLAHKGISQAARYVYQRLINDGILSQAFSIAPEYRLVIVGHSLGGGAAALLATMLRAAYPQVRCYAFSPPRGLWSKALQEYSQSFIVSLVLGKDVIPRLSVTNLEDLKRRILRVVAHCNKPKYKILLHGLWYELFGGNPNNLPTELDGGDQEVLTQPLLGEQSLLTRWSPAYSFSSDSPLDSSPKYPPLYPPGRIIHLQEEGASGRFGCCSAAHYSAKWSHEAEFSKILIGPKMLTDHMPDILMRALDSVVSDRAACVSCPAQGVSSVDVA
hiPSC survival – enhancers of single-cell hiPSC survival, primary screen, ATPlite luminescence. 0.044% of 360,000 active. AID 602274, 2012. 100% = ROCK inhibitor wells, 0% = DMSO. survival enhancement, % at 20 µM; in the data active means survival enhancement above about 18%;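 further: cells exposed to compounds for 16 hours before the ATP read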
DAGLB confirm – DAGLB lipase inhibitors, retest, confirmation, biochemical, fluorescence, HEK293T membranes; shares compounds with DAGLB inhibitor; 73% of 190 active; HEK293T DAGLB membrane lysate, EnzChek fluorogenic substrate; AID 504445, 2011; inhibition, % at 5.17 µM;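 active means mean inhibition over triplicate wells above a set limit taken from the primary lipase screen, cut at about 34% in these data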
FAS-TE inh conf – FAS thioesterase domain inhibitors, confirmation, biochemical, fluorescence intensity, single concentration; 45% of 2,300 active; shares compounds with FAS TE block; recombinant FAS-TE, OMFH fluorogenic substrate; inhibition, % at 15 µM;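 active means compounds inhibiting the enzyme by at least 50% at 15 µM in any one of the replicates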
MT1-MMP conf – MT1-MMP activation inhibitors, hit retest, confirmation, single concentration, fluorescence, HT1080 RFP-PRO-GFP cells; 10% of 200 active; GFP and RFP fluorescence ratio, overnight; AID 652235, 2013; inhibition, % at 20 µM; shares compounds with MT1-MMP act inh;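 active means inhibition of at least 50% in the primary cell screen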
A number is an active result; . = inactive; / = not tested or not shown.

SMILES | MT1-MMP act inh | SKN-1 inh | FAS TE block | DAGLB inhibitor | hiPSC survival | DAGLB confirm | others
O=C(O)c1ccccc1NS(=O)(=O)c1ccc(N/N=C/c2cccc(O)c2O)c([N+](=O)[O-])c1 | . | . | . | 42 | . | 53
CCN(CCCNc1cc2c(c(N)c1S(=O)(=O)O)C(=O)c1ccccc1C2=O)c1ccccc1 | . | . | . | 36 | . | 39
CCCOc1ccc(C(=O)NNC(=S)NC(=O)c2cc(-c3ccc(Cl)cc3)nc3ccccc23)cc1 | . | . | . | 39 | . | 90
CC[C@]12c3[nH]c4cc(-c5ccco5)ccc4c3CCN1C(=O)[C@@H](CC(=O)NCc1cccc(C(F)(F)F)c1)C[C@@H]2C(=O)N1CCN(C(=O)c2ccco2)CC1 | . | . | . | . | . | /
Nc1nc2c(nnn2C2CC(O)C(CO)O2)c(=O)[nH]1 (centres undefined) | . | . | . | / | . | /
CCOC(=O)[C@]12CCCC=C1N(CCc1ccc(OC)c(OC)c1)C(=O)[C@H](CC(=O)NCc1ccc(C)o1)C2 | . | . | / | / | / | /
CC(=O)Nc1ccc(-c2ccnc3c2CC(C)(C(=O)Nc2ccc(Cl)c(C(F)(F)F)c2)O3)cc1 (centres undefined) | . | . | . | / | . | /
COC(=O)c1cccc(CN2C(=O)C(C)Sc3ccc(C(C)=O)cc32)c1 (centres undefined) | . | . | . | / | . | /
O=C(O)c1ccccc1NS(=O)(=O)c1ccc(NNC(=S)Nc2ccc(OC(F)F)cc2)c([N+](=O)[O-])c1 | . | . | . | 52 | . | 67
COc1cc(C=NNc2ccc(S(=O)(=O)Nc3ccccc3C(=O)O)cc2[N+](=O)[O-])ccc1O | . | . | . | 39 | . | 50
COC(=O)c1ccccc1NCc1cc(=O)oc2cc(O)c(O)cc12 | . | . | . | 48 | . | 34
O=C1c2ccccc2C(=O)c2c(O)c(O)cc(O)c21 | 47 | . | . | 37 | . | . | MT1-MMP conf=.
OC[C@@H]1CN(Cc2ccco2)C[C@H](n2cnc3c(NCc4ccc(F)cc4)ncnc32)O1 | . | . | . | / | . | /
COc1cccc(C(O)c2nc(-c3cncnc3)cs2)c1 (centres undefined) | . | . | . | / | . | /
CC1=NN(c2ccccc2)C(=O)C1N=Nc1ccc(N)cc1 (centres undefined) | 53 | 41 | . | 35 | . | 38 | MT1-MMP conf=62
COC(=O)c1cc2c(-c3ccccc3)cc3ccccn3c-2c1C(=O)OC | . | . | . | 37 | . | .
O=C(O)c1ccc(N=N/C(=N\Nc2ccc(C(=O)O)cc2)c2ccccc2)cc1 | 31 | . | . | 39 | . | . | MT1-MMP conf=.
COc1ccccc1N=Nc1nc(-c2ccccc2)c(-c2ccccc2)[nH]1 | 31 | 36 | . | 40 | . | 50 | MT1-MMP conf=.
COc1ccc(C(=O)C(=O)N2CCN(c3ccccc3F)CC2)cc1 | . | . | / | / | / | /
Cn1c(O)c(C2=c3ccccc3=NC2=O)[nH]c1=S | . | . | . | . | . | /
c1ccc(-c2ccccc2-c2nc(-c3ccncc3)no2)cc1 | . | . | . | . | . | /
COc1ccc(NC(=O)CC2C(=O)N(C)C(=S)N2Cc2cccs2)cc1 (centres undefined) | . | . | 51 | . | . | / | FAS-TE inh conf=58
Cc1ccc(NC(=S)NCC23C=CC(O2)C2C(=O)N(c4ccc(C)cc4)C(=O)C23)cc1 (centres undefined) | . | . | . | . | . | /
COc1ccccc1C(=O)NN=C1CCN(Cc2ccccc2)CC1 | . | . | . | . | . | /
C[C@@H](NC(=O)c1[nH]cnc1C(=O)Nc1ccccc1F)c1ccccc1 | . | . | . | . | . | /
SMILES | MT1-MMP act inh | SKN-1 inh | FAS TE block | DAGLB inhibitor | hiPSC survival | DAGLB confirm | others
CCCN1C(=O)/C(=C2/C=Cc3ccccc3N2CC)SC1=S | 45 | . | . | 54 | . | 73 | MT1-MMP conf=.
CCCC(=O)OCCNc1cc(SCc2ccco2)c2nonc2c1[N+](=O)[O-] | . | . | . | . | . | /
O=S(=O)(c1ccc(Cl)cc1)N1CCN=C1SCc1cccnc1 | . | . | . | . | . | /
Cc1cc(S(=O)(=O)c2ccc(Cl)cc2)nc(S(=O)(=O)c2ccc(Cl)cc2)c1C#N | . | . | 69 | . | . | / | FAS-TE inh conf=72
CCCOc1ccc(NC(=O)CC2C(=O)N(CC)C(=S)N2Cc2cccs2)cc1 (centres undefined) | . | . | 59 | . | . | / | FAS-TE inh conf=65
CC1(C)CCCN(C(=O)c2ccc3c(c2NCCO)C(=O)c2ccccc2C3=O)C1 | 40 | . | . | 41 | . | 45 | MT1-MMP conf=.
CC(=O)Nc1ccc(C=NNc2ccc(S(=O)(=O)Nc3ccccc3C(=O)O)cc2[N+](=O)[O-])cc1 | . | . | . | 37 | . | 56
Cc1ccccc1NC1=C(Cl)C(=O)OC1OC(=O)c1ccco1 (centres undefined) | . | . | 74 | 36 | . | . | FAS-TE inh conf=87
O=[N+]([O-])c1ccc(Cl)c(-c2ccc(/C=N/n3cnnc3)o2)c1 | . | . | . | . | . | /
Cc1cc(C)c(Nc2cc(S(=O)(=O)O)c(N)c3c2C(=O)c2ccccc2C3=O)c(C)c1 | . | . | 75 | 80 | . | 86 | FAS-TE inh conf=.
CCC1CCCCN1CCN1C(=O)C2C(C(=O)Nc3cccc(OC)c3)C3C=CC2(O3)C1C(=O)NC1CCCCC1 (centres undefined) | . | . | . | . | . | /
O=[N+]([O-])c1ccc(N2CCN(c3ccc(F)cc3)CC2)cc1 | . | . | . | 55 | . | 99
CCN(Cc1ccccc1)c1ccc(N=Nc2nn(C)c(C)c2[N+](=O)[O-])cc1 | . | . | 52 | 59 | . | 56 | FAS-TE inh conf=36
COc1ccc2nc(-n3c(O)c(C4=c5ccccc5=NC4=O)[nH]c3=S)sc2c1 | 35 | . | . | 52 | . | 80 | MT1-MMP conf=.
Cc1coc2c1C(=O)C(=O)c1c-2ccc2c1CCCC2(C)C | . | . | 58 | 53 | . | 58 | FAS-TE inh conf=.
COC(=O)C[C@@H]1C=C[C@H](NC(=O)Nc2cc(F)ccc2F)[C@@H](CO)O1 | . | . | / | / | / | /
CCOC1=C2CN(S(=O)(=O)c3ccc(C)cc3)[C@H](c3ccc(CC)cc3)C[C@@H]2N(S(=O)(=O)c2ccc(C)cc2)[C@H](c2ccccc2)C1 | . | . | . | / | . | /
